Data from paper PMC8965017 (International Journal of Nanomedicine, 2022).

Columns and labels:
[1] = tested on: MDA-MB-231 cells; assay: Cell uptake of C6-labelled micelles; type: cell-based, human; conditions: MDA-MB-231, 1 h and 4 h
In short: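 Coumarin 6 was loaded into the polymer micelles by film dispersion. MDA-MB-231 cells were seeded overnight at 1×10^4 cells/well and given free C6 or C6-micelles; one group was pretreated with HA (10 mg/mL) for 0.5 h to block the receptor. After 1 h or 4 h at 37°C, cells were PBS-washed three times, paraformaldehyde-fixed for 10 min, DAPI-stained for 10 min at room temperature and viewed by fluorescence microscopy.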

[2] = tested on: MDA-MB-231 tumor-bearing mice; assay: In vivo antitumor efficacy; parameters: species or system BALB/c nude mice; conditions: 5 mg/kg once every 3 days, 6 times, day 18
In short: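 Female BALB/c nude mice aged 4–5 weeks carried subcutaneous MDA-MB-231 tumours. At about 100 mm3 they were randomised into 5 groups (n = 6): PBS, single drugs, combination or nanoparticles. From day 0, intravenous doses of 5 mg/kg were given every 3 days, 6 times in total. Tumour length and width were measured by caliper before each dose to calculate volume, and tumours were excised after the last dose.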

[3] = tested on: MDA-MB-231 cells; assay: Calcein-AM/PI staining; type: cell-based, human; conditions: DAS concentration 10 µM, 24 h
In short: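 MDA-MB-231 cells (RPMI-1640, 10% FBS, 1% penicillin-streptomycin; 37°C, 5% CO2) were seeded at 1×10^4 cells/well and grown overnight. They were then exposed for 24 h to free drugs, their combination or the nanoparticle formulation at a DAS concentration of 10 µM. Cells were stained with calcein-AM/PI at 37°C for 30 min and imaged by fluorescence microscopy.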

[4] = tested on: MDA-MB-231 cells; assay: In vitro cytotoxicity, MTT assay; type: cell-based, human; conditions: 5-100 μM, 24 and 48 h
In short: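 MDA-MB-231 cells were seeded at 1×10^4 cells/well for 24 h. Medium was then replaced with single drugs, their combination or the nanoparticle formulation at 5, 10, 20, 50, 75 and 100 μM. After 24 or 48 h, MTT was added for 4 h and absorbance was read at 490 nm. Survival was calculated from blank, treated and control OD; mean ± SD, n = 3.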

[5] = In vivo safety; parameters: species or system BALB/c nude mice; conditions: after treatment
In short: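 At the end of treatment, blood from the MDA-MB-231 xenograft-bearing nude mice was assayed for serum AST, ALT, AKP, BUN and creatinine. Major organs (heart, liver, spleen, lung, kidney) were taken for HE staining. Mean ± SD, n = 3.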

CCN(CC)c1ccc2cc(-c3nc4ccccc4s3)c(=O)oc2c1 [C6, coumarin 6]
cellular uptake (green fluorescence of C6) [1]: weak green fluorescence

Cc1nc(Nc2ncc(C(=O)Nc3c(C)cccc3Cl)s2)cc(N2CCN(CCO)CC2)n1 [DAS, Dasatinib]
tumor growth inhibition rate (TGI) [2]: 49.83%

O=C(c1cc(Cc2n[nH]c(=O)c3ccccc23)ccc1F)N1CCN(C(=O)C2CC2)CC1 [OLA, Olaparib]
live/dead fluorescence (green living, red dead) [3]: no obvious red appearance | toxicity to MDA-MB-231 cells (MTT) [4]: low toxicity | serum indicators of liver and renal function (AST, ALT, BUN, CRE) vs normal mice [5]: significantly increased
